Compound activity: PubChem, Sanford-Burnham Center for Chemical Genomics
Sampled rows, rich in hits. Any-hit rate of the full collection: about 2.3%.
Diaph inh CS: diaphorase inhibitors and chemical oxidizers, primary screen, counter-screen for diaphorase-coupled primary assays, biochemical, uHTS, resorufin fluorescence; AID 1217, 2008; inhibition, % at 20 µM; diaphorase resazurin-to-resorufin fluorescence, NADH, 16 min; bacterial (C. kluyveri) enzyme, not human; actives 0.69% (n = 190,000);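 active means primary screen inhibition at 20 µM above a set limit, cut at about 50% in these data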;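 further: plate controls were DMSO with full reaction for no effect and wells lacking NADH for full effect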
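Assay system – diaphorase enzyme from Clostridium kluyveri · Amount – diaphorase 0.14 U/mL (working solution) · Times – reaction incubation of 16 min at room temperature · Controls – No-NADH positive control and DMSO neutral control · Signal – resorufin fluorescence 544/590 nm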
Diaph act CS: compounds boosting diaphorase resazurin reduction – biochemical, uHTS, resorufin fluorescence, counter-screen for diaphorase-coupled primary assays, primary screen. activation factor at 20 µM. Diaphorase/resazurin coupled assay, 16 min; stronger effect = higher value; 1 = vehicle wells, 0 = NADH-free wells. actives 0.005% (n = 190,000). AID 1229, 2008;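 active means diaphorase activity raised at least twofold by the compound at 20 µM; inactive means activation factor below 2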
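Test system: Clostridium kluyveri diaphorase, purified enzyme. Buffer or medium: 50 mM HEPES pH 7.4 buffer plus MgCl2 and Tween 20. Also added: 0.114 mM NADH and 0.1 mM resazurin, final amounts. Dosing: compound 20 µM once, DMSO 1%. Schedule: 16 min enzyme reaction, ambient temperature. Detection: fluorescence of resorufin, 544 nm excitation, 590 nm emission.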
G6PDH counter: L. mesenteroides G6PDH inhibitors, counter-screen for G6PDH-coupled screening assays, biochemical, Leuconostoc mesenteroides enzyme; glucose-6-phosphate dehydrogenase [Leuconostoc mesenteroides]; Purified L. mesenteroides G6PDH, diaphorase/resazurin coupled fluorescence, 45 min; inhibition, % at 5 µM; actives 0.12% (n = 200,000); AID 1020, 2008; in the data active means inhibition above about 50%
FLuc act counter: FLuc activators, initial screening, artefact control for FLuc-dependent activation tests, biochemical, ATPlite luminescence; 200,000 tested, under 10 active; ATPlite luciferase biochemical, 10 min; 0 = ATP-free wells, 1 = DMSO control; Luciferin 4-monooxygenase (Photinus pyralis), P08659; activation factor at 10 µM; AID 1027, 2008;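 active means luciferase activation factor, scaled between plate controls, of at least 2 with compound at 10 µM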
Target sequence (P08659 whole entry, looked up): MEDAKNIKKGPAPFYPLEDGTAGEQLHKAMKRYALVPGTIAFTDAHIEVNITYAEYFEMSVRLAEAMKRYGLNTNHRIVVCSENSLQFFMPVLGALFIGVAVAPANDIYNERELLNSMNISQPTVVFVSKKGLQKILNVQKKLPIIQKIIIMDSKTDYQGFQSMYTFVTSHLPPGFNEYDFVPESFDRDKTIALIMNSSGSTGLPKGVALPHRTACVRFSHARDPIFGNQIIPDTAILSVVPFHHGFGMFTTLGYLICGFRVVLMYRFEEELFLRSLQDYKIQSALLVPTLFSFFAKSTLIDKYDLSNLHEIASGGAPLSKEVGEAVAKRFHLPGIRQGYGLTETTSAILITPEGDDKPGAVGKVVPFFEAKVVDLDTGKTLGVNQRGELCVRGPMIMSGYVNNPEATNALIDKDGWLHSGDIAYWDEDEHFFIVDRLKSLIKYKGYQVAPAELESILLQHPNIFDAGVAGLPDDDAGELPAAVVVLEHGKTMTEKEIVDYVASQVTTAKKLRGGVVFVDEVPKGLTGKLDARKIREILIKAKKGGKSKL
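System: cell-free luciferase reagent; medium: PBS as buffer for the ATP substrate; doses: test compounds dosed from 2 mM stocks in 100% DMSO; incubation: 10 min, room temperature; measured by: luminescence from luciferase reaction; read-out: luciferase activation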
FLuc inh counter: firefly luciferase enzyme inhibitors, primary screen, artefact control for luciferase-based inhibitor screens, biochemical, luminescence, ATPLite; Luciferin 4-monooxygenase (Photinus pyralis), P08659; 10 min; inhibition, % at 10 µM; actives 1.5% (n = 200,000);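 active means inhibition above about 50% when tested at 10 µM, limit read from the data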
* = called active by the depositor.

Results for Cc1ccc(NC(=O)CN2C(=O)S/C(=C/c3ccc(O)c([N+](=O)[O-])c3)C2=O)cc1C ?
Diaph inh CS: 92*; Diaph act CS: 0.1; G6PDH counter: 13; FLuc act counter: 1; FLuc inh counter: -2

What do the screens show for `COc1cccc(C(=O)Nc2nc3c(s2)CN(C)CC3)c1`?
Diaph inh CS: 0; Diaph act CS: 1; G6PDH counter: 13; FLuc act counter: 0.4; FLuc inh counter: 56*

How did COc1cccc(NC(=O)NC2CCCc3ccccc32)c1 (configuration not stated) do in these assays?
Diaph inh CS: 10; Diaph act CS: 0.9; G6PDH counter: 8; FLuc act counter: 1; FLuc inh counter: -4

Results for Nc1nonc1-c1noc(COc2ccccc2Cl)n1 ?
Diaph inh CS: 18; Diaph act CS: 0.8; G6PDH counter: 1; FLuc act counter: 0.8; FLuc inh counter: 19

Results for CC(=O)c1c(NCCc2ccccc2)nc(=S)n(-c2ccccc2)c1C ?
Diaph inh CS: 88*; Diaph act CS: 0.1; G6PDH counter: 2; FLuc act counter: 1; FLuc inh counter: -4

Results for N#Cc1c(NC(=O)CSc2nnc(-c3ccco3)n2-c2ccccc2)sc2c1CCC2 ?
Diaph inh CS: 0; Diaph act CS: 1; G6PDH counter: 5; FLuc act counter: 1.1; FLuc inh counter: -9

How did COc1ccc(-c2ccc(SCC(=O)Nc3cccc(C(C)=O)c3)nn2)cc1OC do in these assays?
Diaph inh CS: 20; Diaph act CS: 0.8; G6PDH counter: 5; FLuc act counter: 0.4; FLuc inh counter: 61*

What do the screens show for `COc1ccc(CNc2nc3nc(C)cc(C)n3n2)cc1`?
Diaph inh CS: 8; Diaph act CS: 0.9; G6PDH counter: 4; FLuc act counter: 1; FLuc inh counter: 3

What do the screens show for `O=C(CCN1CCOCC1)NNC(=S)NC(=O)c1ccc(Br)cc1`?
Diaph inh CS: 66*; Diaph act CS: 0.3; G6PDH counter: -10; FLuc act counter: 1.1; FLuc inh counter: -7

What do the screens show for `Cc1ccc(C(=O)Nc2ccc(O)cc2C(=O)O)cc1C`?
Diaph inh CS: 9; Diaph act CS: 0.9; G6PDH counter: -3; FLuc act counter: 0.3; FLuc inh counter: 69*

Results for Cc1cccc(C(=O)N=c2c(C#N)cc3c(=O)n4cccc(C)c4nc3n2Cc2ccco2)c1 ?
Diaph inh CS: 60*; Diaph act CS: 0.4; G6PDH counter: 15; FLuc act counter: 1; FLuc inh counter: -1

What do the screens show for `O=C(Nc1ccccc1C(=O)NCc1cccnc1)c1ccc(Cl)cc1Cl`?
Diaph inh CS: 13; Diaph act CS: 0.9; G6PDH counter: -11; FLuc act counter: 1; FLuc inh counter: 1

What do the screens show for `COc1cccc2c1C(=O)O/C2=C/c1ccc2c(c1)OCO2`?
Diaph inh CS: 9; Diaph act CS: 0.9; G6PDH counter: 1; FLuc act counter: 0.2; FLuc inh counter: 85*

Results for COc1ccccc1Cn1c(SCC(N)=O)nc2c(oc3ccccc32)c1=O ?
Diaph inh CS: -9; Diaph act CS: 1.1; G6PDH counter: -1; FLuc act counter: 1; FLuc inh counter: -3

How did Cc1csc(NC(=O)c2cncc(Br)c2)n1 do in these assays?
Diaph inh CS: 4; Diaph act CS: 1; G6PDH counter: 3; FLuc act counter: 0.5; FLuc inh counter: 50*

What do the screens show for `CC1CCCN(C(=O)COc2ccc(Nc3ccccc3)cc2)C1` (configuration not stated)?
Diaph inh CS: -1; Diaph act CS: 1; G6PDH counter: 6; FLuc act counter: 1.1; FLuc inh counter: -7

What do the screens show for `c1ccc(-c2ccc(-c3cnc4n3CCCCC4)cc2)cc1`?
Diaph inh CS: 5; Diaph act CS: 1; G6PDH counter: 3; FLuc act counter: 1; FLuc inh counter: -2
